Each block holds one compound with its values, some of them ahead of it.
Key:
[1] = molecular target: T1, DinF-BH (Halalkalibacterium halodurans, UniProt Q9KAX3); assay: Fluorescence measurement of H+-release upon drug binding; assay type: biochemical, Bacillus halodurans; conditions: 4 μM protein, 250 μM TPP, fluoresceine pH indicator, repeated three times
T1 sequence (Q9KAX3 1-464): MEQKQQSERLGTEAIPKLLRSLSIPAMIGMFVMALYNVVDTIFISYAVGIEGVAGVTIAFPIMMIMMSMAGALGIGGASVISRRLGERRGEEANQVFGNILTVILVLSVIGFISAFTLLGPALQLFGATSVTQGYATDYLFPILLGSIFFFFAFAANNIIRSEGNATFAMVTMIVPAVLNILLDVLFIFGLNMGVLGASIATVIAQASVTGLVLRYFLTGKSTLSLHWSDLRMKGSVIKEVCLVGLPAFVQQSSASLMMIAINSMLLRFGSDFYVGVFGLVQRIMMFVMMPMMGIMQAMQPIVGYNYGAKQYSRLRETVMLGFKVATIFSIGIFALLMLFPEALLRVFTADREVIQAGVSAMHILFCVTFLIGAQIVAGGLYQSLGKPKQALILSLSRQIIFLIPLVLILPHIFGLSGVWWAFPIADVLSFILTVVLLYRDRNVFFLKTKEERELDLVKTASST
In short: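 Purified transporter was dialysed against 10% (vol/vol) glycerol, 50 mM NaCl and 0.03% (wt/vol) DDM, then diluted to 4 μM in the same buffer with 2 μM fluoresceine as pH indicator. The sample was stirred, and fluorescence was read at excitation 494 nm and emission 521 nm. TPP was added to 250 μM. Three repeats.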

[2] = molecular target: T1, DinF-BH; assay: Drug-H+ antiport assay in everted membrane vesicles containing DinF-BH; assay type: biochemical, Bacillus halodurans; conditions: 250 μM TPP, acridine orange fluorescence
[3] = test system: NorM-NG; assay: Drug-H+ antiport assay in everted membrane vesicles containing NorM-NG; assay type: biochemical, Neisseria gonorrhoeae; conditions: 250 μM TPP, acridine orange fluorescence
[4] = molecular target: T1, DinF-BH; assay: Fluorescence polarization assay of R6G binding to purified DinF-BH; set-up: species or system Bacillus halodurans
[5] = molecular target: T2, DinF-BH D40N mutant (Halalkalibacterium halodurans, UniProt Q9KAX3, D40N); assay: Fluorescence polarization assay of R6G binding to purified D40N mutant; set-up: species or system Bacillus halodurans
T2 sequence (Q9KAX3 1-464 D40N): T1 sequence (Q9KAX3 1-464)
In short: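 Each protein concentration was read after a 10-min incubation. Kd comes from the binding isotherm, three titrations, SD. For pH dependence the binding solutions spanned pH 5.5–9.0, fitted to Kd = (1 + [H+]/Ki)Kmin.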

stoichiometry of H+ released per DinF-BH upon drug binding [1]: 1.00 ± 0.07 H^+ per DinF-BH | H+ efflux (fluorescence dequenching) on addition of substrate, DinF-BH vesicles [2]: elicited efflux of H^+
Structure (SMILES): c1ccc([P+](c2ccccc2)(c2ccccc2)c2ccccc2)cc1 [TPP, tetraphenylphosphonium]
H+ efflux (fluorescence dequenching) on addition of substrate, NorM-NG vesicles [3]: no response

Structure (SMILES): C(=NC1CCCCC1)=NC1CCCCC1 [dicyclohexylcarbodiimide]
effect of treatment of DinF-BH on the binding of R6G ([4]; treatment of DinF-BH with the chemical): abolished the binding of R6G

Structure (SMILES): CC/N=c1\cc2oc3cc(NCC)c(C)cc3c(-c3ccccc3C(=O)OCC)c-2cc1C [R6G, rhodamine 6G]
Kd [5]: 107 ± 4.1 µM | Kd [4]: 3.1 ± 0.4 µM

From paper PMC3825517 (Nature structural & molecular biology, 2013)
